Source: PubChem (The Scripps Research Institute Molecular Screening Center)
Shown are actives, neighbours in structure and some others; about 2.7% of the full set was active somewhere.
IMP-1 inhibitor: IMP-1 metallo-beta-lactamase inhibitors, primary screen, biochemical, epi-absorbance readout, Pseudomonas aeruginosa enzyme; metallo-beta-lactamase IMP-1 (Pseudomonas aeruginosa); purified IMP-1, nitrocefin hydrolysis, epi-absorbance fluorescence; inhibition, % at 5.6 µM; 0.45% of 290,000 active; AID 1556, 2009;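 active = inhibition above the mean plus 3 SD of all compounds in the same screening run, cut at about 4.5% in these data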;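 note: 0% = IMP-1 with DMSO and 100% = DMSO wells lacking enzyme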
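System: purified IMP-1 / Input: IMP-1 dispensed at 0.2 nM / Medium: 50 mM HEPES pH 7.1, 50 µM ZnSO4, 0.05% Brij 35 / Timing: 15 min enzyme–compound preincubation, then 25 min nitrocefin reaction, 25 °C / Technique: plate fluorescence quenching by hydrolysis product, ex 480/em 530 nm / Repeats: singlicate testing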
PfM18AAP inh-1: PfM18AAP inhibitors, malaria aminopeptidase, primary screen, biochemical, QFRET, recombinant enzyme. inhibition, % at 7.35 µM. 1.2% of 290,000 active. H-Glu-NHMec fluorogenic cleavage;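 active = inhibition above the campaign mean inhibition over all tested compounds plus 3 SD, cut at about 28% in these data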;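 note: 0% = plate median of test compound wells and 100% = 2 mM ZnCl2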
CTSL1 counter-1: Fasciola hepatica cathepsin L1 inhibitors, primary screen, counter-screen for PFM18AAP inhibitor project, biochemical, QFRET, fluorogenic peptide substrate. 0.49% of 300,000 active. AID 1906, 2009. inhibition, % at 5.96 µM. recombinant F. hepatica cathepsin L1, Z-Leu-Arg-MCA fluorescence;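 active = inhibition above the mean of all tested compounds plus 3 SD, set per screening campaign, cut at about 17% in these data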;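 note: 0% = plate median of test compound wells and 100% = 1 µM Z-Phe-Ala-diazomethylketone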
VIM-2 inhibitor: VIM-2 metallo-beta-lactamase inhibitors, primary screen, biochemical, epi-absorbance readout, Pseudomonas aeruginosa enzyme; 0.89% of 290,000 active; AID 1527, 2009; purified VIM-2, nitrocefin hydrolysis, epi-absorbance fluorescence; inhibition, % at 5.6 µM;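 active = inhibition above the mean of all tested compounds plus 3 SD, cutoff set per screening run, cut at about 7.5% in these data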;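 note: red hydrolysis product quenches plate fluorescence so inhibitors raise well fluorescence; 0% = enzyme with DMSO and 100% = DMSO without enzyme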
PfM18AAP inh-2: PfM18AAP inhibitors, malaria aminopeptidase, confirmation, biochemical, QFRET, recombinant enzyme, triplicate | shares compounds with PfM18AAP inh-1 | H-Glu-NHMec fluorogenic cleavage | inhibition, % at 7.35 µM | 28% of 2,400 active | AID 2170, 2009;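 active = mean inhibition over replicate wells above the hit cutoff set for the earlier primary screen, cut at about 29% in these data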;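 note: 0% = median of test compound wells and 100% = 2 mM ZnCl2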
CTSL1 counter-2: cathepsin L1 inhibitors, retest, confirmation, counter-screen for PFM18AAP inhibitor project, biochemical, QFRET, triplicate; shares compounds with PfM18AAP inh-1; purified cathepsin L1, Z-Leu-Arg-MCA fluorescence; inhibition, % at 5.96 µM; 2,400 tested, under 10 active; AID 2178, 2009;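 active = average inhibition across replicates above the hit cutoff set in the earlier primary screen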;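 note: 0% = median of test compound wells and 100% = Z-Phe-Ala-diazomethylketone 1 µM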
Target sequence (P07711 whole entry, looked up): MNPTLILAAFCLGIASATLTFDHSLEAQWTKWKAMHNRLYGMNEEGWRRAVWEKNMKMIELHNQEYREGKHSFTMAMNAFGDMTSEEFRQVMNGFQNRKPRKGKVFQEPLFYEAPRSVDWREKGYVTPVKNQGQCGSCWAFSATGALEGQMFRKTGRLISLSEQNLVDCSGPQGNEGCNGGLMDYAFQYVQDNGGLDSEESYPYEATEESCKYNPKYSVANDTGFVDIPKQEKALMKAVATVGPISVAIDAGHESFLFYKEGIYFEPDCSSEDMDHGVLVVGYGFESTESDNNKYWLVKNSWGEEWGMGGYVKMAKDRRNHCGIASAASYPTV
Numbers without * were called inactive; / = no result given; ! = not active in a repeat.

SMILES	IMP-1 inhibitor	PfM18AAP inh-1	CTSL1 counter-1	VIM-2 inhibitor	PfM18AAP inh-2	CTSL1 counter-2
O=C(CNS(=O)(=O)c1ccccc1)NNC(=O)C(Cl)Cl	-4.6	50.2*	12.9	-3.8	27.0	9.4
Cc1ccc([N+](=O)[O-])cc1NC(=S)NC(=O)CC(C)(C)C	-0.2	1.7	2.6	2.9	/	/
O=C(COc1ccccc1[N+](=O)[O-])NCCC1=CCCCC1	-1.2	1.9	0.8	-1.6	/	/
CSc1nsc(SCC(=O)Nc2ccccc2F)n1	-2.3	-9.0	0.4	-3.9	/	/
Cc1cc(NC(=O)CN2CCN(c3ccc(O)cc3)CC2)no1	-0.4	34.7*	-0.8	-2.7	-13.4	0.6
NC(=O)N=Nc1c(O)n(Cc2ccccc2)c2ccc(Br)cc12	-3.7	-7.3	/	7.5	/	/
CCOC(=O)C1CCN(C(=O)C2CCCN2S(=O)(=O)c2ccc(Cl)cc2)CC1 (configuration not stated)	-0.4	-15.0	-2.0	1.5	/	/
CC(C)Cc1nnc(NC(=O)CSc2ncn[nH]2)s1	-2.0	38.0*	-5.2	0.5	40.0*	2.0
Cc1ccccc1-n1sc2cc(F)ccc2c1=O	-3.6	69.5*	-1.3	-2.4	64.2*	-6.5
COc1ccc(C2NC(=S)N3C(c4ccc(OC)cc4)NC(=S)N23)cc1 (configuration not stated)	-6.5	13.5	-2.1	-5.9	/	/
CC1CC(C)CN(CCCNC(=O)c2ccc3c(c2)NC(=O)C(N2CCCCC2)S3)C1 (configuration not stated)	-3.8	-0.6	-2.3	-3.7	/	/
COc1ccc(Cl)cc1NC(=O)NCc1ccccn1	-4.0	5.7	-3.0	-2.6	/	/
COC(=O)Cc1ccc(O)c(N)c1	-2.6	54.1*	-2.5	-1.6	60.9*	-0.4
O=C(CCS(=O)(=O)c1ccccc1)OCc1ccc([N+](=O)[O-])cc1	-1.4	-1.1	-45.5	0.5	/	/
COc1cc(OC)cc(C(=O)Nn2cnnc2)c1	-1.7	35.6*	14.3	-1.8	29.7*	2.5
Cc1ccsc1/C=c1\sc2ncnn2c1=O	-1.2	87.0*	0.4	2.5	55.2*	3.7
COc1cccc(NC(=O)NC2(C(F)(F)F)Oc3ccccc3O2)c1	-5.2	66.9*	4.4	-1.6	34.4*	-0.9
Nc1nnc(CC(=O)N/N=C/c2ccccc2OCc2ccccc2F)s1	-2.9	3.8	0.1	-3.6	/	/
COc1ccc(C2(C(=O)Nc3ccc(C)cc3)CCOCC2)cc1	-2.7	-13.8	-0.1	-2.4	/	/
CC(C)(C)c1c(Cl)c(O)c(-c2ccccc2)c(=O)n1-c1ccccc1	0.3	5.2	/	1.6	/	/
Oc1ccc(/C=N/Nc2ccccc2)cc1	0.3	18.1	3.5	-3.7	/	/
CC1(C)CC(=O)N(c2cc(Cl)ccc2Cl)C(=O)C1	-3.1	-0.8	-2.8	-2.4	/	/
Nc1nnc(CC(=O)N/N=C/c2cc([N+](=O)[O-])cc(Br)c2O)s1	0.3	37.0*	2.3	2.0	1.1	2.8
COc1cc(Cl)ccc1NC(=S)N(CCCN1CCOCC1)Cc1cn(C)c2ccccc12	-0.7	31.9*	4.7	0.0	-0.6	2.8
CC(Sc1ncn[nH]1)C(=O)NCc1ccccc1 (configuration not stated)	-2.0	34.7*	0.4	-2.7	17.5	-1.2
COCCSc1ccccc1C(=O)NCCCn1ccnc1	-8.3	35.8*	2.3	0.4	-25.0	-1.2
O=C(Nc1cc(N2CCOCC2)ncn1)NC1(C(F)(F)F)Oc2ccccc2O1	-2.3	75.6*	0.5	0.6	66.2*	1.3
